Laboratory results taken from ChEMBL document CHEMBL1136779 (J Med Chem, 2003).

Tests used:
[1] = molecular target: T1, Carboxypeptidase G2 (Pseudomonas aeruginosa (strain ATCC 15692 / PAO1 / 1C / PRS 101 / LMG12228)) (UniProt Q9I056); assay: (§1) The kinetics of activation of the self-immolative prodrug by Carboxypeptidase G2 was measured
T1 sequence (whole entry): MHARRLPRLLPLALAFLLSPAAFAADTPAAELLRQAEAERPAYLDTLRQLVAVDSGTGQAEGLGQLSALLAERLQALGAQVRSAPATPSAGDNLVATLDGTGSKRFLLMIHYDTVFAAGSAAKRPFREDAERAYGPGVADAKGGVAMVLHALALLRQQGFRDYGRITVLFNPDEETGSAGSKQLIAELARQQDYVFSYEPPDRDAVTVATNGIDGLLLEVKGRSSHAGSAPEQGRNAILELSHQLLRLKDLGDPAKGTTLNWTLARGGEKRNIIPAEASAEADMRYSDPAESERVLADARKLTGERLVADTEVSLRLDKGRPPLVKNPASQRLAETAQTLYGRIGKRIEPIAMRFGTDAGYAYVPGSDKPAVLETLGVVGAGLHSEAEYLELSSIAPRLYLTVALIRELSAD
In short: (§2)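 CPG2 (50 mU) with prodrug 5-50 µM in 5 µM steps in CPG2 assay buffer (100 mM Tris-HCl pH 7.3, 260 µM ZnCl₂), 37 °C. Remaining prodrug quantified by HPLC at 0, 5, 10, 15 and 20 min; Km and kcat derived.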

[2] = Half-life period (prodrug) was determined; type: ADME
In short: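 Aqueous stability: 100 µM compound in CPG2 assay buffer (100 mM Tris-HCl pH 7.3, 260 µM ZnCl₂). Remaining parent measured by isocratic reverse-phase HPLC (10 mM ammonium acetate pH 5.0/methanol, UV 250 or 265-275 nm) at several times. Half-life from one-phase exponential decay fit. Labile compounds instead followed by absorbance change over 3 min; t½ = 0.69/rate constant.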

[3] = system: WiDr; assay: Cytotoxicity in WiDr cells expressing surface-tethered carboxypeptidase G2 (CPG2); type: functional, cell-based; conditions: Homo sapiens
In short: (§3)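 WiDr cells stably expressing surface-tethered CPG2 (stCPG2(Q)3) or β-galactosidase control; 2 × 10⁶ cells seeded, confluent after 48 h. Compound in DMSO stock diluted in medium, re-added at similar concentration after 1 h, further 20 h exposure. Cells reseeded in quadruplicate at ~2 × 10³/well, grown until controls confluent; SRB stain, 590 nm. IC50 from log dose-response sigmoid fit.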

[4] = Ratio of the half-life period of the prodrug and the drug was determined; type: ADME
[5] = system: WiDr; assay: Cytotoxicity in WiDr cells expressing beta-galactosidase control; type: functional, cell-based; conditions: Homo sapiens; in short: as §3
[6] = molecular target: T1, Carboxypeptidase G2 (Pseudomonas aeruginosa (strain ATCC 15692 / PAO1 / 1C / PRS 101 / LMG12228)); assay: Ratio of kinetic constants Kcat and Km was determined against Carboxypeptidase G2; in short: as §2
[7] = system: WiDr; assay: Compound was tested for cytotoxicity in WiDr cells engineered for stable expression of beta-galactosidase; type: functional, cell-based; conditions: Homo sapiens; in short: as §3
[8] = system: WiDr; assay: Compound was tested for cytotoxicity in WiDr cells engineered for stable expression of surface-tethered CPG2; type: functional, cell-based; conditions: Homo sapiens; in short: as §3
[9] = compound: CN(C(=O)OCc1ccc(NC(=O)N[C@@H](CCC(=O)O)C(=O)O)cc1)c1ccc(N(CCCl)CCCl)cc1; assay: as §1; in short: as §2
[10] = compound: CN(C(=O)OCc1ccc(OC(=O)N[C@@H](CCC(=O)O)C(=O)O)cc1)c1ccc(N(CCCl)CCCl)cc1; assay: as §1; in short: as §2
[11] = compound: O=C(O)CC[C@H](NC(=O)Nc1ccc(CO)cc1)C(=O)O; assay: as §1; in short: as §2
[12] = compound: O=C(O)CC[C@H](NC(=O)Nc1ccc(COC(=O)Nc2ccc(N(CCCl)CCCl)cc2)cc1)C(=O)O; assay: as §1; in short: as §2
[13] = compound: O=C(O)CC[C@H](NC(=O)Nc1ccc(COC(=O)Nc2ccccc2N(CCCl)CCCl)cc1)C(=O)O; assay: as §1; in short: as §2
[14] = compound: O=C(O)CC[C@H](NC(=O)Oc1ccc(CO)cc1)C(=O)O; assay: as §1; in short: as §2
[15] = compound: O=C(O)CC[C@H](NC(=O)Oc1ccc(COC(=O)Nc2ccc(N(CCCl)CCCl)cc2)cc1)C(=O)O; assay: as §1; in short: as §2
[16] = compound: O=C(O)CC[C@H](NC(=O)Oc1ccc(COC(=O)Nc2ccccc2N(CCCl)CCCl)cc1)C(=O)O; assay: as §1; in short: as §2

O=C(O)CC[C@H](NC(=O)Oc1ccc(COC(=O)Nc2ccc(N(CCCl)CCCl)cc2)cc1)C(=O)O
k cat [1]: < 10 s⁻¹

CN(C(=O)OCc1ccc(NC(=O)N[C@@H](CCC(=O)O)C(=O)O)cc1)c1ccc(N(CCBr)CCBr)cc1
T1/2 [2]: 2.8 min | IC50 [3]: 4.1 µM | Ratio [4]: 1

CS(=O)(=O)OCCN(CCCl)c1ccccc1NC(=O)OCc1ccc(OC(=O)N[C@@H](CCC(=O)O)C(=O)O)cc1
T1/2 [2]: 10 min | IC50 [3]: 28.5 µM | IC50 [5]: 148 µM

CN(C(=O)OCc1ccc(NC(=O)N[C@@H](CCC(=O)O)C(=O)O)cc1)c1ccc(N(CCCl)CCCl)cc1
T1/2 [2]: 173.6 min | k cat [1]: 5.5 s⁻¹ | k cat/Km [6]: 0.91 | IC50 [3]: 2.5 µM | IC50 [5]: 39.7 µM | Ratio [4]: 20.9

CS(=O)(=O)OCCN(CCOS(C)(=O)=O)c1ccccc1NC(=O)OCc1ccc(OC(=O)N[C@@H](CCC(=O)O)C(=O)O)cc1
T1/2 [2]: 10.8 min | IC50 [3]: 40 µM | IC50 [5]: 208 µM

O=C(O)CC[C@H](NC(=O)Nc1ccc(COC(=O)Nc2ccccc2N(CCI)CCI)cc1)C(=O)O
T1/2 [2]: 2.7 min | IC50 [3]: 3 µM | IC50 [5]: 149 µM

O=C(O)CC[C@H](NC(=O)Oc1ccc(COC(=O)Nc2ccccc2N(CCCl)CCCl)cc1)C(=O)O
T1/2 [2]: 146.3 min | k cat [1]: 4.27 s⁻¹ | k cat/Km [6]: 4.14 | IC50 [3]: 28.1 µM | IC50 [5]: 38.1 µM | Ratio [4]: 11.9

O=C(O)CC[C@H](NC(=O)Oc1ccc(COC(=O)Nc2ccc(N(CCI)CCI)cc2)cc1)C(=O)O
T1/2 [2]: 0.98 min | IC50 [3]: 1.3 µM | IC50 [5]: 53.6 µM | Ratio [4]: 2

O=C(O)CC[C@H](NC(=O)Oc1ccc(COC(=O)Nc2ccc(N(CCBr)CCBr)cc2)cc1)C(=O)O
T1/2 [2]: 0.9 min | IC50 [3]: 2.6 µM | IC50 [5]: 99.7 µM | Ratio [4]: 0.4

CN(C(=O)OCc1ccc(NC(=O)N[C@@H](CCC(=O)O)C(=O)O)cc1)c1ccc(N(CCI)CCI)cc1
T1/2 [2]: 3.9 min | IC50 [3]: 1.5 µM | Ratio [4]: 6.5

CN(C(=O)OCc1ccc(OC(=O)N[C@@H](CCC(=O)O)C(=O)O)cc1)c1ccc(N(CCI)CCI)cc1
T1/2 [2]: 4.6 min | IC50 [3]: 2.6 µM | IC50 [5]: 21.5 µM | Ratio [4]: 7.7

O=C(O)CC[C@H](NC(=O)Oc1ccc(CO)cc1)C(=O)O
k cat [1]: 140 s⁻¹ | k cat/Km [6]: 82.3

O=C(O)CC[C@H](NC(=O)Nc1ccc(COC(=O)Nc2ccc(N(CCCl)CCCl)cc2)cc1)C(=O)O
k cat [1]: 10 s⁻¹

O=C(O)CC[C@H](NC(=O)Oc1ccc(COC(=O)Nc2ccccc2N(CCBr)CCBr)cc1)C(=O)O
T1/2 [2]: 3.74 min | IC50 [3]: 95.2 µM | IC50 [5]: 183 µM | Ratio [4]: 3.5

O=C(O)CC[C@H](NC(=O)Nc1ccc(COC(=O)Nc2ccc(N(CCBr)CCBr)cc2)cc1)C(=O)O
T1/2 [2]: 0.85 min | IC50 [3]: 3.1 µM | IC50 [5]: 205 µM | Ratio [4]: 0.4

O=C(O)CC[C@H](NC(=O)Nc1ccc(COC(=O)Nc2ccccc2N(CCCl)CCCl)cc1)C(=O)O
T1/2 [2]: 107.5 min | k cat [1]: 2.92 s⁻¹ | k cat/Km [6]: 5.31 | IC50 [3]: 4.5 µM | IC50 [5]: 21.1 µM | Ratio [4]: 13.9

CS(=O)(=O)OCCN(CCCl)c1ccc(C(=O)N[C@@H](CCC(=O)O)C(=O)O)cc1
T1/2 [2]: 59 min | IC50 [7]: 3230 µM | IC50 [8]: 100 µM | Ratio [4]: 2.3

O=C(O)CC[C@H](NC(=O)Nc1ccc(COC(=O)Nc2ccccc2N(CCBr)CCBr)cc1)C(=O)O
T1/2 [2]: 3 min | IC50 [3]: 4.7 µM | IC50 [5]: 118 µM | Ratio [4]: 3.5

O=C(O)CC[C@H](NC(=O)Oc1ccc(COC(=O)Nc2ccccc2N(CCI)CCI)cc1)C(=O)O
T1/2 [2]: 2.1 min | IC50 [3]: 19 µM | IC50 [5]: 73.3 µM

O=C(O)CC[C@H](NC(=O)Nc1ccc(COC(=O)Nc2ccc(N(CCI)CCI)cc2)cc1)C(=O)O
T1/2 [2]: 0.97 min | IC50 [3]: 1.8 µM | IC50 [5]: 180 µM | Ratio [4]: 1.9

CN(C(=O)OCc1ccc(OC(=O)N[C@@H](CCC(=O)O)C(=O)O)cc1)c1ccc(N(CCBr)CCBr)cc1
T1/2 [2]: 2.7 min | IC50 [3]: 3.6 µM | IC50 [5]: 27.2 µM | Ratio [4]: 1

CN(C(=O)OCc1ccc(OC(=O)N[C@@H](CCC(=O)O)C(=O)O)cc1)c1ccc(N(CCCl)CCCl)cc1
T1/2 [2]: 173.6 min | k cat [1]: 4.32 s⁻¹ | k cat/Km [6]: 1.78 | IC50 [3]: 1.7 µM | IC50 [5]: 19.6 µM | Ratio [4]: 20.6

O=C(O)CC[C@H](NC(=O)Nc1ccc(CO)cc1)C(=O)O
k cat [1]: 65.4 s⁻¹ | k cat/Km [6]: 21.1

B1: Carboxypeptidase G2 (Pseudomonas aeruginosa (strain ATCC 15692 / PAO1 / 1C / PRS 101 / LMG12228)), Q9I056 (protein)
chain: MHARRLPRLLPLALAFLLSPAAFAADTPAAELLRQAEAERPAYLDTLRQLVAVDSGTGQAEGLGQLSALLAERLQALGAQVRSAPATPSAGDNLVATLDGTGSKRFLLMIHYDTVFAAGSAAKRPFREDAERAYGPGVADAKGGVAMVLHALALLRQQGFRDYGRITVLFNPDEETGSAGSKQLIAELARQQDYVFSYEPPDRDAVTVATNGIDGLLLEVKGRSSHAGSAPEQGRNAILELSHQLLRLKDLGDPAKGTTLNWTLARGGEKRNIIPAEASAEADMRYSDPAESERVLADARKLTGERLVADTEVSLRLDKGRPPLVKNPASQRLAETAQTLYGRIGKRIEPIAMRFGTDAGYAYVPGSDKPAVLETLGVVGAGLHSEAEYLELSSIAPRLYLTVALIRELSAD
Km [9]: 6.05 µM | Km [10]: 2.43 µM | Km [11]: 3.1 µM | Km [12]: < 5 µM | Km [13]: 0.55 µM | Km [14]: 1.7 µM | Km [15]: < 5 µM | Km [16]: 1.02 µM
